“And” between values parts separate entries of the source, which are not always exact repeats. Equal entries are not always repeated.
Assays:
[1] = target: ATP-dependent translocase ABCB1 (Homo sapiens, UniProt P08183); assay: Inhibition of human recombinant P-glycoprotein after 40 mins by Pgp-Glo assay
In short: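 Recombinant human P-gp membranes were incubated with test compound (dilution series, 0.781–200 μM) and 5 mM MgATP at 37 °C for 40 min. ATP detection buffer was added and luminescence developed at room temperature for 20 min. IC50 was fitted to concentration–luminescence data by nonlinear least squares.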

[2] = target: T1, Prostaglandin G/H synthase 1 (Ovis aries, UniProt P05979); assay: Inhibition of ovine COX1 by colorimetric assay
T1 sequence (P05979 whole entry): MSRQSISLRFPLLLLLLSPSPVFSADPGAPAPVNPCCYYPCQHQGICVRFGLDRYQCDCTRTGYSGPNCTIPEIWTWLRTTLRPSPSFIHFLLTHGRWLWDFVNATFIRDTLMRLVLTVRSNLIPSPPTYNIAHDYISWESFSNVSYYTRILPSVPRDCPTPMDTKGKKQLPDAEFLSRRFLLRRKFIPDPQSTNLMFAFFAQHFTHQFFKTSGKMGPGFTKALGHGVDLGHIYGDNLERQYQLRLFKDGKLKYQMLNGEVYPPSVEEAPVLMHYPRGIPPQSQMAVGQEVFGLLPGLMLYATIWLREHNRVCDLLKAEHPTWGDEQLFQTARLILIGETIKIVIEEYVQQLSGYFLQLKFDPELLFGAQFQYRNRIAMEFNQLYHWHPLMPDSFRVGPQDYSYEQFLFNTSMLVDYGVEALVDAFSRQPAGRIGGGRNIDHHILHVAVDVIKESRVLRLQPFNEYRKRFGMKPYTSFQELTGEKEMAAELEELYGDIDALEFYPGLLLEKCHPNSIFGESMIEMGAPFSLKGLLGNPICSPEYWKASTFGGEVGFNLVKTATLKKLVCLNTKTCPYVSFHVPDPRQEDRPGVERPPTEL
In short: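 Colorimetric ovine COX inhibitor screening kit, run per the supplier's protocol. Each experiment was done at least four times and reported as mean ± SEM.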

[3] = target: Multidrug resistance-associated protein 1 (Homo sapiens, UniProt P33527); assay: Inhibition of human MRP1 in human T98G cells assessed as potentiation of doxorubicin induced cytotoxicity at 50 uM pre-incubated for 2 hrs before doxorubicin addition and measured 4 days after doxorubicin exposure by MTT assay relative to untreated control; format: cell-based; conditions: 96 h
Multidrug resistance-associated protein 1, sequence (P33527 whole entry): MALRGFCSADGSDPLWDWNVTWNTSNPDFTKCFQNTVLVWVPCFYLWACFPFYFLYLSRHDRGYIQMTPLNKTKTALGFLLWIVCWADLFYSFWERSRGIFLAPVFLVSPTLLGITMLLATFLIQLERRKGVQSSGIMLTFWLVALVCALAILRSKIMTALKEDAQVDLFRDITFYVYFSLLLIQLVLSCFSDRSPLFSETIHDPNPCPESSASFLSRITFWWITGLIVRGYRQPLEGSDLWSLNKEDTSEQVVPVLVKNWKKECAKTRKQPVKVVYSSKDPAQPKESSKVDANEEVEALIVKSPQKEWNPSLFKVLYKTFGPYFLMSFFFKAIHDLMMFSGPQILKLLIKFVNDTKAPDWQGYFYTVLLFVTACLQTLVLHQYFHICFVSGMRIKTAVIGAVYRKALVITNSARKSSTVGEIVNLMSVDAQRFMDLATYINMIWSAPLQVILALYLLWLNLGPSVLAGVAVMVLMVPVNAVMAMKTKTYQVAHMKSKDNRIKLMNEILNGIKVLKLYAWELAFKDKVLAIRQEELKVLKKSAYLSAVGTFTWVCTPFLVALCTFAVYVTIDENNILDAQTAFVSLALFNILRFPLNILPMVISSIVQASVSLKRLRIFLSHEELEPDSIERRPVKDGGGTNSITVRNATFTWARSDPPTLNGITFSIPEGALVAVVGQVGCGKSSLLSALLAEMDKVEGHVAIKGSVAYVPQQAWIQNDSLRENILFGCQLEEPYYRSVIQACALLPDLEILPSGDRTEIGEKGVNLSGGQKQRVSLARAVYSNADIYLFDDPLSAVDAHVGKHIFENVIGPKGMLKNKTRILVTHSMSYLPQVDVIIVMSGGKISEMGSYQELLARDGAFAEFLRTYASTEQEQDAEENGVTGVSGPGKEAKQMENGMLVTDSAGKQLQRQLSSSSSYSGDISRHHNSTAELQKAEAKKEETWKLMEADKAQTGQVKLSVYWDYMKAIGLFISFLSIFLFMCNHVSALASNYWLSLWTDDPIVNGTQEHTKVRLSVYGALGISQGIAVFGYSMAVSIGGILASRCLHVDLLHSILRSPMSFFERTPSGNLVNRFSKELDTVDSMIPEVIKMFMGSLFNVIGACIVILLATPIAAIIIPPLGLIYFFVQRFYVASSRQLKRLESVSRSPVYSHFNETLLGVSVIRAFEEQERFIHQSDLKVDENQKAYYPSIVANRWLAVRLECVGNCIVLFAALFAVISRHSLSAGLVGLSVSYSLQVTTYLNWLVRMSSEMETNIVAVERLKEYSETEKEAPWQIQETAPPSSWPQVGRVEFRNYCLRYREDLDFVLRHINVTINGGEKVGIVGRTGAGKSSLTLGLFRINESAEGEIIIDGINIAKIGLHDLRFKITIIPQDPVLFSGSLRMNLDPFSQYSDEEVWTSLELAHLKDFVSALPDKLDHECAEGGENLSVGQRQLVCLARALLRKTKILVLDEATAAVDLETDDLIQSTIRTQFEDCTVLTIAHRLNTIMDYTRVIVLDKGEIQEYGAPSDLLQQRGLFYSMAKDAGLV

[4] = system: T98G; assay: Cytotoxicity against human T98G cells assessed as inhibition of cell growth at 1 uM by MTT assay; format: functional; conditions: read-out: GI

ATP-dependent translocase ABCB1, sequence (P08183 whole entry): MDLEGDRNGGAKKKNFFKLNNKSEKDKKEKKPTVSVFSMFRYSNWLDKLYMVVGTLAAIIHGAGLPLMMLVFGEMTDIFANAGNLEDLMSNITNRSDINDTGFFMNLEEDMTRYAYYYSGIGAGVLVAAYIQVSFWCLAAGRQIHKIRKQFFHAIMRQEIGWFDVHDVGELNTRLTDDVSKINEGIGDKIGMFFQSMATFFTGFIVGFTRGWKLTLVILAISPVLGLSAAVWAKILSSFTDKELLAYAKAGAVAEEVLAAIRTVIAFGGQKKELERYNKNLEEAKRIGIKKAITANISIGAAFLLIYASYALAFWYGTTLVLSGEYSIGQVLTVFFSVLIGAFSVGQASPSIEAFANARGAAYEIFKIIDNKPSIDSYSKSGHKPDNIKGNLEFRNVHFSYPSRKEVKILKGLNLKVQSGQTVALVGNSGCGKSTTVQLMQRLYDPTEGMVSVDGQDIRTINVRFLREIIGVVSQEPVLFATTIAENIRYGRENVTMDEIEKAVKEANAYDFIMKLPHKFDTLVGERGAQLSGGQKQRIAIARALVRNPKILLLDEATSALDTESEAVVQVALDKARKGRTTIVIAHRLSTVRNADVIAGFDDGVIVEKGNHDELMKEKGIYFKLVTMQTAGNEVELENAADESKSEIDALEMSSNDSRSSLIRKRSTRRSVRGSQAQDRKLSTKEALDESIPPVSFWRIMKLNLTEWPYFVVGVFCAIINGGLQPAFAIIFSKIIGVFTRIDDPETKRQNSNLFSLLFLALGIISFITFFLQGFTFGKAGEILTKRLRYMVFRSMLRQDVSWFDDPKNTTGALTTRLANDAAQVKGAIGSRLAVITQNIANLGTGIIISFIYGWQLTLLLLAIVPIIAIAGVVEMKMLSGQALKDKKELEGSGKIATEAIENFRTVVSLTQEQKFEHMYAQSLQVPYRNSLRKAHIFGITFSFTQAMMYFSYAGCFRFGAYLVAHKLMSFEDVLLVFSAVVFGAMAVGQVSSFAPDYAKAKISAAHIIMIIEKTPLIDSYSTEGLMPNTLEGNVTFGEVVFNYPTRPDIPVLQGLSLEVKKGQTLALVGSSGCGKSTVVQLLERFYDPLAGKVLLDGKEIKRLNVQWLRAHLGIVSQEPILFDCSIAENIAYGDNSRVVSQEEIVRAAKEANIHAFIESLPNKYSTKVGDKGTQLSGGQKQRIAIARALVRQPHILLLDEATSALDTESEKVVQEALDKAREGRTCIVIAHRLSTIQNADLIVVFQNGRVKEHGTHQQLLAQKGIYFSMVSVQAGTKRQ

IC50 [1] | IC50 [2] [µM] | Structure (SMILES) | inhibition (INH) [3] | inhibition of growth at 1 µM [4] [%]
20 µM | > 400 | CCc1c(CC(=O)O)c2ccccc2n1C(=O)c1ccc(Cl)cc1 | Active | –
15 µM | > 400 | COc1cccc2c(CC(=O)O)c(C)n(C(=O)c3ccc(Cl)cc3)c12 | Active | –
17 µM | > 400 | CCc1cccc2c(CC(=O)O)cn(C(=O)c3ccc(Cl)cc3)c12 | Not Active | –
32 µM and 28 µM | – | COc1ccc2c(c1)c(CC(=O)O)c(C)n2C(=O)c1ccc(Cl)cc1 [INDOMETHACIN] | – | –

More lines, now with the values behind:

Structure (SMILES) | IC50 [1] | IC50 [2] [µM] | inhibition (INH) [3] | inhibition of growth at 1 µM [4] [%]
Cc1c(CC(=O)O)c2ccccc2n1C(=O)c1ccc(Cl)cc1 | 20 µM | 0.01 | – | –
O=C(O)Cc1c(-c2ccccc2)n(C(=O)c2ccc(Cl)cc2)c2ccccc12 | 18 µM | > 400 | Active | –
COc1ccc2c(CC(=O)O)c(C)n(C(=O)c3ccc(Cl)cc3)c2c1 | 9.8 µM | > 200 | – | –
COc1cccc2c1C(=O)c1c(O)c3c(c(O)c1C2=O)C[C@@](O)(C(=O)CO)C[C@@H]3O[C@H]1C[C@H](N)[C@H](O)[C@H](C)O1 [DOXORUBICIN] | – | – | – | 40
